Results: ChEMBL document CHEMBL4699650, “SAR Investigation and Discovery of Water-Soluble 1-Methyl-1,4-dihydroindeno[1,2-c]pyrazoles as Potent Tubulin Polymerization Inhibitors” (J Med Chem, 2020)
The source made the active and inactive calls. The rule behind the calls is not given here.

Legend:
HepG2 [1] = assay: Antitumor activity against human HepG2 cells xenografted in Balb/c nude mouse assessed as reduction in tumor volume at 25 mg/kg, ig qd administered for 21 days measured at 3 days interval during compound dosing relative to control; format: functional; parameters: scale not given: the % may be the effect or the level left; details: time 21 day
[2] = Cytotoxicity against human L02 cells assessed as assessed as cell growth inhibition measured after 72 hrs by MTT assay; format: cell-based
How it was run: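 LO2 normal liver cells cultured in RPMI-1640/10% FBS at 37 °C, 5% CO2 and seeded at 4−7 × 10³ cells/well. Graded concentrations applied for 72 h, then MTT readout at 570 nm. GI50 is the concentration giving 50% growth inhibition, mean ± SD of at least three independent experiments.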

Tubulin (Homo sapiens) = Tubulin (Homo sapiens) (UniProt P68371+Q9H4B7+P0DPH7+P68366+Q13509+Q71U36+P04350+Q3ZCM7+P07437+P68363+Q9BQE3+Q6PEY2+Q13885+Q9BVA1+Q9BUF5); assay: Induction of microtubule cytoskeleton disruption in human HepG2 cells assessed as microtubule shrinkage to the cell border at 10 nM measured after 24 hrs by Hoechst 33342 staining based immunofluorescence confocal microscopy analysis
How it was run: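 Fixed in ice-cold methanol/acetic acid 3:1, permeabilized 0.3% Triton X-100, blocked 5% BSA. Mouse anti-tubulin overnight at 4 °C, then TRITC anti-mouse IgG 2 h at 37 °C. Imaged by laser scanning confocal microscopy.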

HepG2 [3] = assay: Induction of cell cycle arrest in human HepG2 cells assessed as accumulation in S phase at 5 nM incubated for 24 hrs by propidium iodide staining based flow cytometry (reference value: 26.65%); format: functional
HepG2 [4] = assay: Induction of cell cycle arrest in human HepG2 cells assessed as accumulation in G1 phase at 10 nM incubated for 24 hrs by propidium iodide staining based flow cytometry (reference value: 60.76%); format: functional
HepG2 [5] = assay: Induction of cell cycle arrest in human HepG2 cells assessed as accumulation in G1 phase at 20 nM incubated for 24 hrs by propidium iodide staining based flow cytometry (reference value: 60.76%); format: functional
HepG2 [6] = assay: Induction of cell cycle arrest in human HepG2 cells assessed as accumulation in G2/M phase at 20 nM incubated for 24 hrs by propidium iodide staining based flow cytometry (reference value: 12.59%); format: functional
HepG2 [7] = assay: Induction of apoptosis in human HepG2 cells assessed as late apoptotic cells at 5 nM incubated for 12 hrs by Annexin V-PE and 7-AAD staining based flow cytometry (reference value: 2.79%); format: functional
How it was run: (§1)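 HepG2 cells seeded at 3 × 10⁵ cells/well, adhered overnight, exposed at 5, 10 or 20 nM for 12 or 24 h. Harvested into Annexin V binding buffer and stained with annexin V-PE and 7-AAD for 15 min at room temperature in the dark, then analysed by flow cytometry. Gates: live (−/−), early apoptotic (+/−), late apoptotic (+/+), necrotic (−/+).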

HepG2 [8] = assay: Induction of apoptosis in human HepG2 cells assessed as early apoptotic cells at 10 nM incubated for 12 hrs by Annexin V-PE and 7-AAD staining based flow cytometry (reference value: 4.52%); format: functional; how it was run: as §1
HepG2 [9] = assay: Induction of apoptosis in human HepG2 cells assessed as live cells at 10 nM incubated for 24 hrs by Annexin V-PE and 7-AAD staining based flow cytometry (reference value: 93.2%); format: functional; how it was run: as §1
HepG2 [10] = assay: Induction of apoptosis in human HepG2 cells assessed as necrotic cells at 20 nM incubated for 24 hrs by Annexin V-PE and 7-AAD staining based flow cytometry (reference value: 0.34 %); format: functional; how it was run: as §1
HepG2 [11] = assay: Induction of apoptosis in human HepG2 cells assessed as late apoptotic cells at 20 nM incubated for 24 hrs by Annexin V-PE and 7-AAD staining based flow cytometry (reference value: 2.33 %); format: functional; how it was run: as §1
HepG2 [12] = assay: Inhibition of cell migration in human HepG2 cells at 10 nM measured after 24 hrs by inverted light microscopy method based wound healing assay relative to control; format: functional
How it was run: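 Confluent HepG2 monolayer (seeded 3 × 10⁵ cells/well) scratched with a pipette tip and washed with PBS. Incubated in serum-free DMEM with compound at 2.5, 5 or 10 nM for 24 h; CA-4 run in parallel, DMSO as vehicle. Wound imaged at 0 and 24 h by inverted microscope and compared with control.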

[13] = Aqueous solubility of compound in DMSO at pH 7.4 by HPLC analysis; format: physicochemical; details: aqueous medium
How it was run: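 Solubility measured at pH 7.4. DMSO stock (10 mg/mL) diluted in methanol to five levels to build an HPLC peak-area standard curve. Compound added to 1 mL buffer to make a saturated solution, and the peak area of that solution analysed by HPLC on a C18 column. Solubility calculated from the standard curve.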

[14] = Toxicity in Balb/c nude mouse xenografted with human HepG2 cells assessed as change in body weight at 10 mg/kg, iv administered every 2 days for 21 days (reference value: 7.8 % ); format: organism-based; details: in vivo, 504 h, time 21 day
HepG2 [15] = assay: Antitumor activity against human HepG2 cells xenografted in iv dosed Balb/c nude mouse assessed as tumor growth inhibition administered every 2 days for 21 days; format: functional, organism-based; details: time 21.0 day
How it was run: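 Nude mice received 200 μL PBS containing HepG2 at 1 × 10⁷ cells/mL subcutaneously in the right armpit. Randomised at 90 mm³ tumour volume, five per group. Compound given iv as a 2.0 mg/mL solution in distilled water, 5 or 10 mg/kg every two days for 21 days, with a water vehicle group. Tumour volume (L × W²/2) and body weight recorded every 3 days. Inhibition = (1 − RTV treated/RTV vehicle) × 100%.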

[16] = Toxicity in Balb/c nude mouse xenografted with human HepG2 cells assessed as adverse signs at 25 mg/kg, po qd administered for 21 days; format: organism-based; details: in vivo, 504 h, time 21 day
How it was run: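 Nude mice received 200 μL PBS with HepG2 cells (1 × 10⁷ cells/mL) subcutaneously in the right armpit. At 90 mm³ tumour volume, randomized to 5 per group. Dosed 25 mg/kg as a 2.5 mg/mL distilled-water solution, intragastric once daily for 21 days; distilled water as vehicle. Body weight recorded every 3 days; change given as initial vs end weight.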

[17] = Toxicity in Balb/c nude mouse xenografted with human HepG2 cells assessed as adverse signs at 5 to 10 mg/kg, iv administered every 2 days for 21 days; format: organism-based; details: in vivo, 504 h, dose 5-10 mg/kg, time 21 day
[18] = Selectivity index, ratio of GI50 for cytotoxicity against human L02 cells to GI50 for antiproliferation activity against human HepG2 cells assessed as cell growth inhibition measured after 72 hrs by MTT assay; format: toxicity, cell-based; details: L02 cells and HepG2 cells, read-out: RatioGI50
How it was run: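 MTT assay: cells seeded 4–7 × 10³/well, adhered overnight, exposed to a concentration series for 72 h. MTT (2.5 mg/mL stock) added for 4 h, crystals dissolved in DMSO, absorbance read at 570 nm. GI50 is mean ± SD of ≥3 independent experiments. Selectivity = GI50 on normal LO2 / GI50 on HepG2. Resistance fold = GI50 on resistant cells / GI50 on sensitive cells.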

[19] = Resistance index, ratio of GI50 for antiproliferation activity against human A549/Taxol cells to GI50 for antiproliferation activity against human A549 cells assessed as cell growth inhibition measured after 72 hrs by MTT assay

For CCOc1cccc(Nc2nn(C)c3c2Cc2cc(OCC)c(OCCCN)cc2-3)c1, the Activity (HepG2 [1]) was 57%, the GI50 at 72 h [2] was 284 nM and the Activity (Tubulin (Homo sapiens)) was “Active”. For the same molecule, the Activity (HepG2 [3]) was 30.66%, the Activity (HepG2 [4]) was 17.07% and the Activity (HepG2 [5]) was 3.11%. The Activity (HepG2 [6]) was 88.46%, the Activity (HepG2 [7]) was 3.53% and the Activity (HepG2 [8]) was 9.58%. It also gave an Activity (HepG2 [9]) of 75.5%, an Activity (HepG2 [10]) of 0.71% and an Activity (HepG2 [11]) of 10.7%. For the same molecule, the inhibition at 0.01 µM (HepG2 [12]) was 58%, the solubility [13] was over 1000 µg/mL and the Activity [14] was 6.9%. The Activity (HepG2 [15]) was “Dose-dependent effect”, the Activity [16] was “Non-Toxic” and the Activity [17] was “Non-Toxic”. It also gave a selectivity ratio at 72 h [18] of 118 and a RatioGI50 [19] of 4.
